This assay is filed under the species Homo sapiens. Nature of the assay: Bronchorelaxing effect on LTD4-contracted small human lung airways assessed as remaining contraction at 10 uM after 1.5 hrs relative to control. It counts as functional. An outline of the steps:
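Human small airways (0.5–1.5 mm diameter) from lung cancer patients, in vitro. Each preparation contracted with 10 nM LTD4 untreated, then again after 1.5 h exposure to 10 µM test compound. Value is the percent of the full LTD4 contraction that remains, given as arithmetic mean ± SEM with n in parentheses.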

Regarding `Oc1ccc2c(c1Cl)CN(C(=S)NCCc1ccc(Cl)cc1)CC2`, the Activity came to 47%. As for `O=C(O)c1cc2c(cc1C(=O)O)CN(C(=S)NCCc1ccc(Cl)cc1)CC2`, the figure is 99%; as for `Oc1c(Cl)cc2c(c1Cl)CCN(C(=S)NCCc1ccc(Cl)cc1)C2`, 55%; as for `Nc1ccc2c(c1)CCN(C(=S)NCCc1ccc(Cl)cc1)C2`, 62%.

For the compound `Oc1c(O)c(Cl)c2c(c1Cl)CCCN(C(=S)NCCc1ccc(Cl)cc1)C2`, the Activity came to 38%. As for `CS(=O)(=O)Nc1ccc2c(c1)CCN(C(=S)NCCc1ccc(Cl)cc1)C2`, the figure is 75%; as for `Oc1ccc2c(c1Cl)CN(C(=S)NCCc1ccc(Cl)cc1)CCC2`, 46%.

For `Oc1cc2c(c(Cl)c1O)CN(C(=S)NCCc1ccc(Cl)cc1)CCC2`, the Activity was 63%. On to `Oc1c(Cl)cc2c(c1Cl)CCCN(C(=S)NCCc1ccc(Cl)cc1)C2`, for which the Activity was determined as 30%. Then `CC1c2c(Cl)c(O)c(O)c(Cl)c2CCN1C(=S)NCCc1ccc(Cl)cc1` (stereo unspecified), with 48%; and `N#Cc1cc2c(cc1C#N)CN(C(=S)NCCc1ccc(Cl)cc1)CC2`, with 84%; and `CS(=O)(=O)Nc1ccc2c(c1)CN(C(=S)NCCc1ccc(Cl)cc1)CC2`, with 72%. As for `S=C(NCCc1ccc(Cl)cc1)N1CCc2ccccc2C1`, the figure is 83%.

`Oc1cc2c(c(Cl)c1O)CN(C(=S)NCCc1ccc(Cl)cc1)C2`: the Activity is 65%. As for `Oc1cc2c(c(Cl)c1O)CCCN(C(=S)NCCc1ccc(Cl)cc1)C2`, the Activity was 64%. With `Oc1c(O)c(Cl)c2c(c1Cl)CCN(C(=S)NCCc1ccc(Cl)cc1)CC2`, the Activity came to 29%. Then `Oc1cc2c(cc1Cl)CCCN(C(=S)NCCc1ccc(Cl)cc1)C2`, with 56%; and `Oc1cc2c(c(Cl)c1O)CCN(C(=S)NCCc1ccc(Cl)cc1)C2`, with 40%.

As for `Oc1ccc2c(c1Cl)CCN(C(=S)NCCc1ccc(Cl)cc1)C2`, the Activity was found to be 69%. Regarding `Oc1cc2c(cc1Cl)CN(C(=S)NCCc1ccc(Cl)cc1)CCC2`, the Activity is 49%. For the compound `Oc1c(O)c(Cl)c2c(c1Cl)CN(C(=S)NCCc1ccc(Cl)cc1)C2`, the Activity was 31%. For the compound `Oc1c(O)c(Cl)c2c(c1Cl)CCN(C(=S)NCCc1ccc(Cl)cc1)C2`, the Activity came to 14%. For `CC1Cc2c(Cl)c(O)c(O)c(Cl)c2CN1C(=S)NCCc1ccc(Cl)cc1` (stereo unspecified), the Activity came to 31%. For `Oc1c(Cl)cc2c(c1Cl)CN(C(=S)NCCc1ccc(Cl)cc1)CC2`, the Activity was found to be 57%. As for `Oc1cc2c(c(Cl)c1O)CN(C(=S)NCCc1ccc(Cl)cc1)CC2`, the figure is 49%; as for `COC(=O)c1cc2c(cc1C(=O)OC)CN(C(=S)NCCc1ccc(Cl)cc1)CC2`, 87%. As for `Nc1ccc2c(c1)CN(C(=S)NCCc1ccc(Cl)cc1)CC2`, the Activity is 79%. As for `Oc1c(O)c(Cl)c2c(c1Cl)CCN(C(=S)NCCc1ccc(Cl)cc1)C2Cc1ccccc1` (stereo unspecified), the figure is 84%; as for `Oc1cc2c(cc1Cl)CN(C(=S)NCCc1ccc(Cl)cc1)CC2`, 73%; as for `Oc1ccc2c(c1Cl)CCCN(C(=S)NCCc1ccc(Cl)cc1)C2`, 67%. As for `Oc1cc2c(cc1Cl)CCN(C(=S)NCCc1ccc(Cl)cc1)C2`, the Activity worked out at 69%.

Source of the values: ChEMBL document CHEMBL1144018, “SAR studies of capsazepinoid bronchodilators. Part 2: Chlorination and catechol replacement in the A-ring” (Bioorg Med Chem, 2008).
